Source: ChEMBL document CHEMBL1146234, “Synthesis and biological evaluation of N-pyrazolyl-N'-alkyl/benzyl/phenylureas: a new class of potent inhibitors of interleukin 8-induced neutrophil chemotaxis” (J Med Chem, 2007)
Activity calls are given as the source filed them.

Columns and labels:
Neutrophil = assay: Reduction of IL8-stimulated F-actin polymerization in human neutrophils; format: functional; set-up: scale not given: the % may be the effect or the level left
Outline: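 Donor neutrophils were incubated ± compound, washed three times, then stimulated 30 min with medium or 100 nM IL8. Cytospins were stained with Alexa Fluor 488-phalloidin and examined by fluorescence microscopy. Mean fluorescence density came from linear per-cell measurement across ≥5 random fields per slide, in duplicate, ≥3 experiments. Values were given as area percentage, mean ± SD.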

[1] = molecular target: Mitogen-activated protein kinase 14 (Homo sapiens) (UniProt Q16539); assay: Binding affinity to p38alpha
Sequence of Mitogen-activated protein kinase 14 (Homo sapiens) (Q16539 whole entry): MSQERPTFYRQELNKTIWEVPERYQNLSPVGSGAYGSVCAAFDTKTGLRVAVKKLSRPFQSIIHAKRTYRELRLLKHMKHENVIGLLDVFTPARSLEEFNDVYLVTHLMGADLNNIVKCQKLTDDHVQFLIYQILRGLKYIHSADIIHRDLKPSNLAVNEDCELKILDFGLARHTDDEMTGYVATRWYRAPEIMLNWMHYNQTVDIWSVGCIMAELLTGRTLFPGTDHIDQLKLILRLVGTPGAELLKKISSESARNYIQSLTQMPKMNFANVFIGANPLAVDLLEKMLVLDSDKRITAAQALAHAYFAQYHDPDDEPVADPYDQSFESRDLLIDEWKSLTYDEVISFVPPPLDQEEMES

Homo sapiens [2] = species: Homo sapiens; assay: Inhibition of pyk2 60-70Kda region in human neutrophils assessed as reduction of IL8 stimulated tyrosin phosphorylation at 0.01 uM after 30 mins
Outline: (§1)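 Neutrophils (2.5 × 10⁷ cells/mL) were treated with 10⁻³ M diisopropylfluorophosphate for 30 min at room temperature. They were then incubated 30 min ± compound and stimulated with 10⁻⁷ M IL8 for 0.5 min. Samples were boiled in SDS buffer and run on 7.5-20% SDS-PAGE, then blotted to nitrocellulose. Blots were probed overnight at 4 °C with anti-phosphotyrosine mAb 4G10 and detected by ECL. Ponceau S staining confirmed equal loading.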

[3] = molecular target: RAC-alpha serine/threonine-protein kinase (Homo sapiens) (UniProt P31749); assay: Binding affinity to Akt1
Sequence of RAC-alpha serine/threonine-protein kinase (Homo sapiens) (P31749 whole entry): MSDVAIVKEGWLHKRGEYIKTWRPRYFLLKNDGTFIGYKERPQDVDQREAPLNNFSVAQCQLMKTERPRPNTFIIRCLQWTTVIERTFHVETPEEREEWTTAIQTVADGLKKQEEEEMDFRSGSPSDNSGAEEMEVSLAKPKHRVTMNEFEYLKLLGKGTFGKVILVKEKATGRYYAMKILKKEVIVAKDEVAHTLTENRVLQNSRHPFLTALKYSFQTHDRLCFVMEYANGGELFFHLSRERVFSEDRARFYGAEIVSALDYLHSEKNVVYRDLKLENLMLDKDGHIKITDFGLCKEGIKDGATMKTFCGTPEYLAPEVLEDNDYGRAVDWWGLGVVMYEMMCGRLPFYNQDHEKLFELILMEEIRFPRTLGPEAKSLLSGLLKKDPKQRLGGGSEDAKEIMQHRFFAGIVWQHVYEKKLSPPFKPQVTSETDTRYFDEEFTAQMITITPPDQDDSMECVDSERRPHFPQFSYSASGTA

[4] = molecular target: T1, C-C chemokine receptor type 1 (Homo sapiens) (UniProt P32246); assay: Binding affinity to CCR1
T1 sequence (whole entry): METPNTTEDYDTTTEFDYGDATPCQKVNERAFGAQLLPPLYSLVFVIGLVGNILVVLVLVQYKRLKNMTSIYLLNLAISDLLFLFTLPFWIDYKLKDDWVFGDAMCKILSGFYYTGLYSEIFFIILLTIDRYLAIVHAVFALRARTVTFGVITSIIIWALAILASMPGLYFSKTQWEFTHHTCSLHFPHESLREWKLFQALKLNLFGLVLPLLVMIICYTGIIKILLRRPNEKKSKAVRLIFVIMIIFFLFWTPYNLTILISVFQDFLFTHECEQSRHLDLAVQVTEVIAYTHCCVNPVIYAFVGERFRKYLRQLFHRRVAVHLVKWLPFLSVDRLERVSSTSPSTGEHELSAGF

Homo sapiens [5] = species: Homo sapiens; assay: Inhibition of pyk2 50Kda region in human neutrophils assessed as reduction of IL8 stimulated tyrosin phosphorylation at 0.01 uM after 30 mins; outline: as §1
[6] = molecular target: Mitogen-activated protein kinase 8 (Homo sapiens) (UniProt P45983); assay: Binding affinity to JNK1
Sequence of Mitogen-activated protein kinase 8 (Homo sapiens) (P45983 whole entry): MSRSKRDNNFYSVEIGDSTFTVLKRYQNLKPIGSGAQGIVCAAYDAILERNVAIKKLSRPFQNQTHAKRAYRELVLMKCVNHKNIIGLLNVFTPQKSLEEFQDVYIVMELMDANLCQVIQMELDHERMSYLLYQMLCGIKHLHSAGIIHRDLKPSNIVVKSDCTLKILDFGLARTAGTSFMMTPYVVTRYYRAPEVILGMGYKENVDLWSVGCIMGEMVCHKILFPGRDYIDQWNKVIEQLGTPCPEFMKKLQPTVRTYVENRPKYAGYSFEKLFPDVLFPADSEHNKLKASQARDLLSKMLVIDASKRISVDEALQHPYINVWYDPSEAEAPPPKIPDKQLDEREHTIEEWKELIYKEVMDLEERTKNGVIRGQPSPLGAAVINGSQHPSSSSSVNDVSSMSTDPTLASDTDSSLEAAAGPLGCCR

[7] = molecular target: T2, Mitogen-activated protein kinase 12 (Homo sapiens) (UniProt P53778); assay: Binding affinity to p38-gamma
T2 sequence (whole entry): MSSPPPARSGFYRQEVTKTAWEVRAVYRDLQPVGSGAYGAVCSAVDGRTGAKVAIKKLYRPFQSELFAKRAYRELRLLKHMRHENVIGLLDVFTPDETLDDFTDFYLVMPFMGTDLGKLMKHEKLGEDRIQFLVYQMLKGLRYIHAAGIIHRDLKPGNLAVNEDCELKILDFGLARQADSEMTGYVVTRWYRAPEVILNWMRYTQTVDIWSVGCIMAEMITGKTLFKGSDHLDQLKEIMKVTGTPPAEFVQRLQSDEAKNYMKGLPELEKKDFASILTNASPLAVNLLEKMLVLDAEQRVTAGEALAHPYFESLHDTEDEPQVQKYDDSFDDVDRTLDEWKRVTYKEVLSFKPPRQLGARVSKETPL

[8] = molecular target: Mitogen-activated protein kinase 11 (Homo sapiens) (UniProt Q15759); assay: Binding affinity to p38beta2
Sequence of Mitogen-activated protein kinase 11 (Homo sapiens) (Q15759 whole entry): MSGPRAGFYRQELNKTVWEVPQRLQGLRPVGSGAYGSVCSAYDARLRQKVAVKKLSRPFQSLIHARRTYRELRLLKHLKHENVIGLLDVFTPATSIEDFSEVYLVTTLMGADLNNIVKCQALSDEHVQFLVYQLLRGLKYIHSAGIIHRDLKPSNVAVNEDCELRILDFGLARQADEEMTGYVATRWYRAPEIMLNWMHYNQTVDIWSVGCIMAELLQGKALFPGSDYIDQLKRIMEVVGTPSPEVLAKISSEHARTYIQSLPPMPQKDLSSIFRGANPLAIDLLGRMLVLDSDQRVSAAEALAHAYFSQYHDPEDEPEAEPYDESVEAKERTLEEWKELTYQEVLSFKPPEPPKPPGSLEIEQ

[9] = molecular target: RAC-alpha serine/threonine-protein kinase (Homo sapiens) (UniProt P31749); assay: Inhibition of IL8-induced Akt phosphorylation in human neutrophils at 0.01 uM
Outline: (§2)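 Purified human neutrophils (1 × 10⁷ cells/mL) were pretreated 30 min with compound, then exposed to 10 nM IL8 or none for 5 min at 37 °C. Cells were lysed in NP40 buffer, and protein was quantified by BCA. Then […] protein per lane was run on 12% SDS-PAGE, blotted to nitrocellulose, and probed overnight at 4 °C with anti-phospho-Akt mAb. Detection was by ECL.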

[10] = molecular target: Proto-oncogene tyrosine-protein kinase Src (Homo sapiens) (UniProt P12931); assay: Binding affinity to SRC
Sequence of Proto-oncogene tyrosine-protein kinase Src (Homo sapiens) (P12931 2-536 limits assumed): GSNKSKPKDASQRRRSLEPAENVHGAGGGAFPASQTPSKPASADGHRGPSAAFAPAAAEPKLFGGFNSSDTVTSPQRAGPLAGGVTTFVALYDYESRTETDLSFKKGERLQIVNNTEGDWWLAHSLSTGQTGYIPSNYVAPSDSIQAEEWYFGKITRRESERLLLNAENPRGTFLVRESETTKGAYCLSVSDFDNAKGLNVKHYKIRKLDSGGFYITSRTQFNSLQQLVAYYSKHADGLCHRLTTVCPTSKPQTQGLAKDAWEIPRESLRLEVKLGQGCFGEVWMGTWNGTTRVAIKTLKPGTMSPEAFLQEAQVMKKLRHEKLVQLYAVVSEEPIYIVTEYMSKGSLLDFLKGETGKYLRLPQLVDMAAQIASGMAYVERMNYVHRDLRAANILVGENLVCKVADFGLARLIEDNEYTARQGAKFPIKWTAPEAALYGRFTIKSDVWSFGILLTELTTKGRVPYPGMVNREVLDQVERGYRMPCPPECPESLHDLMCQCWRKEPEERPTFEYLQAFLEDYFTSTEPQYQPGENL

[11] = molecular target: Mitogen-activated protein kinase 3 (Homo sapiens) (UniProt P27361); assay: Binding affinity to ERK1
Sequence of Mitogen-activated protein kinase 3 (Homo sapiens) (P27361 whole entry): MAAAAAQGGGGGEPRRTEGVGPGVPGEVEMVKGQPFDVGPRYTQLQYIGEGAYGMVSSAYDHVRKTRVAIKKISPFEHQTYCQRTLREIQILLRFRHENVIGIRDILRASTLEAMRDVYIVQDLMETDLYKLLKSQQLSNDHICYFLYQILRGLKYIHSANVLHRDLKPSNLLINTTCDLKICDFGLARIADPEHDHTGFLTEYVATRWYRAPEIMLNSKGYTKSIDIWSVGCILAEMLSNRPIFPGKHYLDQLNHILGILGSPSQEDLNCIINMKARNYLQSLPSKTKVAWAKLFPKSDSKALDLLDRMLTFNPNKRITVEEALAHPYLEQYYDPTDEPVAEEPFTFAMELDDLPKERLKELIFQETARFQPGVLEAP

[12] = molecular target: RAC-alpha serine/threonine-protein kinase (Homo sapiens) (UniProt P31749); assay: Inhibition of IL8-induced Akt phosphorylation in human neutrophils at 0.05 uM; outline: as §2
Homo sapiens [13] = species: Homo sapiens; assay: Inhibition of pyk2 50Kda region in human neutrophils assessed as reduction of IL8 stimulated tyrosin phosphorylation at 0.05 uM after 30 mins; outline: as §1
Homo sapiens [14] = species: Homo sapiens; assay: Inhibition of pyk2 60-70Kda region in human neutrophils assessed as reduction of IL8 stimulated tyrosin phosphorylation at 0.05 uM after 30 mins; outline: as §1
[15] = molecular target: RAC-alpha serine/threonine-protein kinase (Homo sapiens) (UniProt P31749); assay: Inhibition of IL8-induced Akt phosphorylation in human neutrophils at 0.06 uM; outline: as §2
Homo sapiens [16] = species: Homo sapiens; assay: Inhibition of pyk2 50Kda region in human neutrophils assessed as reduction of IL8 stimulated tyrosin phosphorylation at 0.06 uM after 30 mins; outline: as §1
Homo sapiens [17] = species: Homo sapiens; assay: Inhibition of pyk2 60-70Kda region in human neutrophils assessed as reduction of IL8 stimulated tyrosin phosphorylation at 0.06 uM after 30 mins; outline: as §1

CCOC(=O)c1cnn(CC(O)c2ccccc2)c1NC(=O)NCc1ccccc1 (stereo unspecified)
69%: Activity (Neutrophil)
inactive: Activity [1] | Activity [3] | Activity [4] | Activity [6] | Activity [7] | Activity [8] | Activity [9] | Activity [10] | Activity [11]
70%: inhibition (Homo sapiens [5])
63%: inhibition (Homo sapiens [2])

CCOC(=O)c1cnn(CC(O)c2ccccc2)c1NC(=O)Nc1ccccc1 (stereo unspecified)
inactive: Activity [1] | Activity [3] | Activity [4] | Activity [6] | Activity [7] | Activity [8] | Activity [12] | Activity [10] | Activity [11]
71%: inhibition (Homo sapiens [13])
81%: inhibition (Homo sapiens [14])
97%: Activity (Neutrophil)

CCOC(=O)c1cnn(CC(O)c2ccccc2)c1NC(=O)NC(C)C (stereo unspecified)
inactive: Activity [1] | Activity [3] | Activity [4] | Activity [6] | Activity [7] | Activity [8] | Activity [15] | Activity [10] | Activity [11]
53%: inhibition (Homo sapiens [17])
20%: inhibition (Homo sapiens [16])
97%: Activity (Neutrophil)
